The record followed here is ChEMBL document CHEMBL2396592, “Discovery of Dap-3 polymyxin analogues for the treatment of multidrug-resistant Gram-negative nosocomial infections” (J Med Chem, 2013).

Series [1] is described as follows: Cytotoxicity against human RPTEC after 24 hrs by LDH assay. Particulars: RPTEC cells, read-out: TC50. Type of series: cell-based. The gist of the method: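 Primary human renal proximal tubule epithelial cells in REGM (EGF, hydrocortisone, epinephrine, insulin, T3, transferrin, gentamycin/amphotericin-B, FBS). After 72 h of growth at 37 °C, 5% CO2, cells were exposed for 24 h to aqueous compound at 100, 67, 44, 30, 20 and 13 μM. LDH release into the supernatant was measured by kit and TC50 (μM) derived, with PMB and PMBN as controls.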

Series [2] deals with Acinetobacter baumannii. The experiment in a line: Antibacterial activity against polymyxin-sensitive Acinetobacter baumannii clinical isolate 3167 assessed as growth inhibition by broth microdilution method. Type of series: functional.
The test system of the next series is Escherichia coli. The experiment in a line: Antibacterial activity against polymyxin-sensitive Escherichia coli isolate 1 assessed as growth inhibition by broth microdilution method. The series is classed as functional. In general terms: Broth dilution looks for growth in wells or tubes with falling amounts of substance.
In series [3] the test system is Pseudomonas aeruginosa. As to the kind of experiment: Bactericidal activity against polymyxin-resistant Pseudomonas aeruginosa clinical isolate 1646. Type of series: functional. The gist of the method:
(§1)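 Test strain PA-1646 is a P. aeruginosa isolate with a mutated PmrAB two-component system. The system is constitutively active, so the modified lipid A moiety is constantly expressed on the cell surface, giving a polymyxin-resistant phenotype.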

The next series deals with Klebsiella pneumoniae. The experiment in a line: Antibacterial activity against polymyxin-sensitive ESBL-positive Klebsiella pneumoniae clinical isolate 3700 assessed as growth inhibition by broth microdilution method. Type of series: functional.
The subject of series [4] is Acinetobacter baumannii. As to the kind of experiment: Bactericidal activity against polymyxin-resistant Acinetobacter baumannii clinical isolate 1649. The series is classed as functional.
The subject of series [5] is Acinetobacter baumannii. The experiment in a line: Antibacterial activity against polymyxin-resistant Acinetobacter baumannii clinical isolate 1649 assessed as growth inhibition by broth microdilution method. The series is classed as functional.
Series [6] has as its system Pseudomonas aeruginosa. As to the kind of experiment: Antibacterial activity against polymyxin-resistant Pseudomonas aeruginosa clinical isolate 1646 assessed as growth inhibition by broth microdilution method. The series is classed as functional. The gist of the method:
as §1

In series [7] the test system is Pseudomonas aeruginosa. As to the kind of experiment: Antibacterial activity against polymyxin-sensitive Pseudomonas aeruginosa 1401 assessed as growth inhibition by broth microdilution method. Type of series: functional. Summed up:
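CLSI broth microdilution MIC against P. aeruginosa 1401 (PA01) and 1402 (UC12120), the two strains used in the mouse thigh model.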

The structures appear in SMILES notation. In brackets after ≈: the same amount, converted by molar mass. Where a SMILES comes first, the peptide text is derived from it. Bridges are numbered along the chain shown (N, C = ends). [ ]: non-standard residue; d: D form. The star is where a group is joined. Benzoyl(3-Ph) = O=C(c1cccc(-c2ccccc2)c1)*; X11 = COc1cc(C(=O)*)cc(-c2ccccc2)c1; X17 = O=S(=O)(c1cccc(-c2ccccc2)c1)*; X4 = O=C(c1ccnc(-c2ccc(Cl)cc2)c1)*; X10 = O=C(c1ccnc(-c2ccccc2Cl)c1)*; X13 = COc1ccc(-c2ccccc2)cc1C(=O)*; X2 = COc1ccc(C(=O)*)cc1-c1ccccc1; X14 = O=C(c1ccc(Oc2ccccc2)nc1)*; X3 = O=C(c1cncc(-c2ccccc2)c1)*; Dab = NCC[C@H](N)C(=O)O; Dap = NC[C@H](N)C(=O)O

As usually defined, the MIC is the lowest concentration that inhibits growth of the organism. What is called MBC is the lowest tested concentration that kills the bacteria rather than only halting them. High values mean weaker bactericidal potency, low ones greater bactericidal potency.

Take `CC(C)C[C@@H]1NC(=O)[C@@H](Cc2ccccc2)NC(=O)[C@H](CCN)NC(=O)[C@@H](NC(=O)[C@H](CN)NC(=O)[C@@H](NC(=O)[C@H](CCN)NC(=O)c2cccc(-c3ccccc3)c2)[C@@H](C)O)CCNC(=O)[C@H]([C@@H](C)O)NC(=O)[C@H](CCN)NC(=O)[C@H](CCN)NC1=O` ({Benzoyl(3-Ph)}-[Dab]T[Dap][Dab][Dab][dF]L[Dab][Dab]T; lactam 4-C): the CC50 at 24 h in series [1] stood at 21 µM. For the same compound, the MIC with Acinetobacter baumannii [2] is 0.25 µg/mL; in the series on Escherichia coli, 0.25 µg/mL; in the series with Klebsiella pneumoniae, 0.5 µg/mL; in the series on Acinetobacter baumannii [5], 2 µg/mL; in the series on Pseudomonas aeruginosa [6] it was 1 µg/mL; with Pseudomonas aeruginosa [7], 0.5 µg/mL. Also, the MBC in the series on Pseudomonas aeruginosa [3] and against Acinetobacter baumannii [4] was 2 µg/mL (≈ 1.63 µM) each time.

Consider `COc1ccc(C(=O)N[C@@H](CCN)C(=O)N[C@H](C(=O)N[C@@H](CN)C(=O)N[C@H]2CCNC(=O)[C@H]([C@@H](C)O)NC(=O)[C@H](CCN)NC(=O)[C@H](CCN)NC(=O)[C@H](CC(C)C)NC(=O)[C@@H](Cc3ccccc3)NC(=O)[C@H](CCN)NC2=O)[C@@H](C)O)cc1-c1ccccc1` (X2-[Dab]T[Dap][Dab][Dab][dF]L[Dab][Dab]T; lactam 4-C), for which the CC50 at 24 h in [1] is 27 µM. The MIC in the series on Acinetobacter baumannii [2] is 0.5 µg/mL; with Escherichia coli it was 0.25 µg/mL; in the series with Klebsiella pneumoniae, 0.25 µg/mL; with Acinetobacter baumannii [5] it was 2 µg/mL; in the series on Pseudomonas aeruginosa [6] it was 1 µg/mL; in the series with Pseudomonas aeruginosa [7], 0.5 µg/mL. Besides, the minimum bactericidal concentration (MBC) with Pseudomonas aeruginosa [3] and against Acinetobacter baumannii [4] was 2 µg/mL (≈ 1.59 µM) in each case.

Turning to `CC(C)C[C@@H]1NC(=O)[C@@H](Cc2ccccc2)NC(=O)[C@H](CCN)NC(=O)[C@@H](NC(=O)[C@H](CN)NC(=O)[C@@H](NC(=O)[C@H](CCN)NC(=O)c2cncc(-c3ccccc3)c2)[C@@H](C)O)CCNC(=O)[C@H]([C@@H](C)O)NC(=O)[C@H](CCN)NC(=O)[C@H](CCN)NC1=O` (X3-[Dab]T[Dap][Dab][Dab][dF]L[Dab][Dab]T; lactam 4-C), the CC50 at 24 h in series [1] came out at 56 µM. For the same compound, the MIC with Acinetobacter baumannii [2] worked out at 0.25 µg/mL; in the series with Escherichia coli, 0.125 µg/mL; in the series with Klebsiella pneumoniae it was 0.25 µg/mL; with Acinetobacter baumannii [5] it was 4 µg/mL; in the series on Pseudomonas aeruginosa [6], 2 µg/mL; with Pseudomonas aeruginosa [7], 0.5 µg/mL. The MBC in the series with Pseudomonas aeruginosa [3] and in the series on Acinetobacter baumannii [4] was 4 µg/mL (≈ 3.25 µM) in each case.

Consider `CC(C)C[C@@H]1NC(=O)[C@@H](Cc2ccccc2)NC(=O)[C@H](CCN)NC(=O)[C@@H](NC(=O)[C@H](CN)NC(=O)[C@@H](NC(=O)[C@H](CCN)NC(=O)c2ccnc(-c3ccc(Cl)cc3)c2)[C@@H](C)O)CCNC(=O)[C@H]([C@@H](C)O)NC(=O)[C@H](CCN)NC(=O)[C@H](CCN)NC1=O` (X4-[Dab]T[Dap][Dab][Dab][dF]L[Dab][Dab]T; lactam 4-C), for which, in series [1], the CC50 at 24 h was determined as 30 µM. Moreover, the MIC with Acinetobacter baumannii [2] was found to be 0.25 µg/mL; in the series with Escherichia coli, 0.25 µg/mL; with Klebsiella pneumoniae it was 0.25 µg/mL; with Acinetobacter baumannii [5] it was 1 µg/mL; in the series with Pseudomonas aeruginosa [6], 1 µg/mL; in the series on Pseudomonas aeruginosa [7], 0.5 µg/mL. The MBC in the series on Pseudomonas aeruginosa [3] and in the series on Acinetobacter baumannii [4] was 1 µg/mL (≈ 0.791 µM) each time.

Consider `CC(C)C[C@@H]1NC(=O)[C@@H](Cc2ccccc2)NC(=O)[C@H](CCN)NC(=O)[C@@H](NC(=O)[C@H](CN)NC(=O)[C@@H](NC(=O)[C@H](CCN)NC(=O)c2ccnc(-c3ccccc3Cl)c2)[C@@H](C)O)CCNC(=O)[C@H]([C@@H](C)O)NC(=O)[C@H](CCN)NC(=O)[C@H](CCN)NC1=O` (X10-[Dab]T[Dap][Dab][Dab][dF]L[Dab][Dab]T; lactam 4-C), for which the CC50 at 24 h in series [1] came to 86 µM. Besides, the MIC in the series on Acinetobacter baumannii [2] was 0.25 µg/mL; in the series on Escherichia coli, 0.125 µg/mL; with Klebsiella pneumoniae, 0.25 µg/mL; in the series on Acinetobacter baumannii [5], 1 µg/mL; in the series with Pseudomonas aeruginosa [6], 4 µg/mL; in the series on Pseudomonas aeruginosa [7], 0.5 µg/mL. Moreover, the results for the MBC in the series with Pseudomonas aeruginosa [3] and in the series with Acinetobacter baumannii [4] were 16 µg/mL (≈ 12.6 µM) and 1 µg/mL (≈ 0.791 µM), respectively.

Regarding `CC(C)C[C@@H]1NC(=O)[C@@H](Cc2ccccc2)NC(=O)[C@H](CCN)NC(=O)[C@@H](NC(=O)[C@H](CN)NC(=O)[C@@H](NC(=O)[C@H](CCN)NS(=O)(=O)c2cccc(-c3ccccc3)c2)[C@@H](C)O)CCNC(=O)[C@H]([C@@H](C)O)NC(=O)[C@H](CCN)NC(=O)[C@H](CCN)NC1=O` (X17-[Dab]T[Dap][Dab][Dab][dF]L[Dab][Dab]T; lactam 4-C), in series [1], the CC50 at 24 h came to 42 µM. In addition, the MIC in the series on Acinetobacter baumannii [2] was 1 µg/mL; in the series on Escherichia coli, 0.25 µg/mL; with Klebsiella pneumoniae, 0.5 µg/mL; in the series with Acinetobacter baumannii [5], 64 µg/mL; in the series on Pseudomonas aeruginosa [6], 2 µg/mL; in the series with Pseudomonas aeruginosa [7], 0.25 µg/mL. Besides, the MBC against Pseudomonas aeruginosa [3] was 4 µg/mL (≈ 3.16 µM); in the series on Acinetobacter baumannii [4] it was greater than 64 µg/mL.

On to `COc1cc(C(=O)N[C@@H](CCN)C(=O)N[C@H](C(=O)N[C@@H](CN)C(=O)N[C@H]2CCNC(=O)[C@H]([C@@H](C)O)NC(=O)[C@H](CCN)NC(=O)[C@H](CCN)NC(=O)[C@H](CC(C)C)NC(=O)[C@@H](Cc3ccccc3)NC(=O)[C@H](CCN)NC2=O)[C@@H](C)O)cc(-c2ccccc2)c1` (X11-[Dab]T[Dap][Dab][Dab][dF]L[Dab][Dab]T; lactam 4-C), for which the CC50 at 24 h in series [1] was 26 µM. Moreover, the MIC in the series with Acinetobacter baumannii [2] was found to be 0.25 µg/mL; in the series with Escherichia coli it was 0.25 µg/mL; in the series with Klebsiella pneumoniae, 0.25 µg/mL; in the series with Acinetobacter baumannii [5] it was 4 µg/mL; with Pseudomonas aeruginosa [6], 2 µg/mL; with Pseudomonas aeruginosa [7], 0.5 µg/mL. Further, the results for the MBC with Pseudomonas aeruginosa [3] and with Acinetobacter baumannii [4] were 4 µg/mL (≈ 3.18 µM) and 8 µg/mL (≈ 6.35 µM), respectively.

For the compound `CC(C)C[C@@H]1NC(=O)[C@@H](Cc2ccccc2)NC(=O)[C@H](CCN)NC(=O)[C@@H](NC(=O)[C@H](CN)NC(=O)[C@@H](NC(=O)[C@H](CCN)NC(=O)c2ccc(Oc3ccccc3)nc2)[C@@H](C)O)CCNC(=O)[C@H]([C@@H](C)O)NC(=O)[C@H](CCN)NC(=O)[C@H](CCN)NC1=O` (X14-[Dab]T[Dap][Dab][Dab][dF]L[Dab][Dab]T; lactam 4-C), in [1], the CC50 at 24 h is 61 µM. Moreover, the MIC in the series with Acinetobacter baumannii [2] was 0.25 µg/mL; in the series with Escherichia coli, 0.25 µg/mL; in the series on Klebsiella pneumoniae, 0.25 µg/mL; with Acinetobacter baumannii [5], 2 µg/mL; in the series on Pseudomonas aeruginosa [6], 4 µg/mL; in the series on Pseudomonas aeruginosa [7], 1 µg/mL. Further, the MBC stood at 16 µg/mL (≈ 12.8 µM) in the series with Pseudomonas aeruginosa [3] and 4 µg/mL (≈ 3.21 µM) against Acinetobacter baumannii [4].

With `COc1ccc(-c2ccccc2)cc1C(=O)N[C@@H](CCN)C(=O)N[C@H](C(=O)N[C@@H](CN)C(=O)N[C@H]1CCNC(=O)[C@H]([C@@H](C)O)NC(=O)[C@H](CCN)NC(=O)[C@H](CCN)NC(=O)[C@H](CC(C)C)NC(=O)[C@@H](Cc2ccccc2)NC(=O)[C@H](CCN)NC1=O)[C@@H](C)O` (X13-[Dab]T[Dap][Dab][Dab][dF]L[Dab][Dab]T; lactam 4-C), the CC50 at 24 h in [1] turned out to be 19 µM. For the same compound, the MIC came out at 0.25 µg/mL with Acinetobacter baumannii [2]; 0.5 µg/mL in the series on Escherichia coli; 0.25 µg/mL in the series with Klebsiella pneumoniae; 4 µg/mL in the series on Acinetobacter baumannii [5]; 2 µg/mL in the series on Pseudomonas aeruginosa [6]; 0.5 µg/mL in the series with Pseudomonas aeruginosa [7]. Further, the values for the MBC against Pseudomonas aeruginosa [3] and against Acinetobacter baumannii [4] were 2 µg/mL (≈ 1.59 µM) and 4 µg/mL (≈ 3.18 µM), respectively.
